Measurements taken from ChEMBL document CHEMBL2150916, “Dual inhibition of γ-oryzanol on cellular melanogenesis: inhibition of tyrosinase activity and reduction of melanogenic gene expression by a protein kinase A-dependent mechanism” (J Nat Prod, 2012).
Activity calls are given as the source filed them. The rule behind the calls is not given here.

Legend:
[1] = molecular target: T1, Tyrosinase (Agaricus bisporus) (UniProt O42713); test: Inhibition of mushroom tyrosinase after 20 mins
T1 sequence (whole entry): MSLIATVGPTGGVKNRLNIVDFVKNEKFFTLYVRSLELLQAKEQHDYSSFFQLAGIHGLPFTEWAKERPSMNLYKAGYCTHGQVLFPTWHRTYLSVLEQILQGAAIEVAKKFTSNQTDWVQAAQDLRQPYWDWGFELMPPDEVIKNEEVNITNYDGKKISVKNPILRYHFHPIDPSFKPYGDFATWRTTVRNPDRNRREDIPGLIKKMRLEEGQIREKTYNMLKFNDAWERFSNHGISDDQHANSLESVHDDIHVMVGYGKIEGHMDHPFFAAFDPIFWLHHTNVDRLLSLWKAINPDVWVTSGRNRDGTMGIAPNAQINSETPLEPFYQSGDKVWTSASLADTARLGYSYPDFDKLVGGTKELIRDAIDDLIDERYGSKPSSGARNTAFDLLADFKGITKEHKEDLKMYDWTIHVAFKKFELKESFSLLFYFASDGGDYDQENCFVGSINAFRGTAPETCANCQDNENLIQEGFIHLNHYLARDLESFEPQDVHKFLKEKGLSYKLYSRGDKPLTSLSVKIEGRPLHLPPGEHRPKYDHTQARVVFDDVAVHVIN
How it was run: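 Mushroom tyrosinase in 0.1 M phosphate buffer with 0.03% (w/v) tyrosine as substrate, incubated 37 °C for 20 min. OD read at 492 nm; inhibition % = (1 − sample/control OD492) × 100. Arbutin positive control.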

[2] = Cytotoxicity against mouse B16-F1 cells; assay type: cell-based
How it was run: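 MTT assay on B16F1 murine melanoma cells tested over 300−0.03 μM. Cells grown in DMEM with 10% FBS and 1% penicillin/streptomycin at 37 °C, 5% CO2.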

[3] = system: B16-F1; test: Inhibition of melanin synthesis in mouse B16-F1 cells at 30 uM after 30 mins by Fontana-Masson staining; assay type: functional, cell-based; details: in the assay text read “after 72 hrs” for “after 30 mins”
How it was run: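 B16F1 cells on slides treated with 30 μM, fixed in 4% paraformaldehyde for 30 min at room temperature. Melanin stained by Fontana−Masson (ammoniacal silver, gold chloride, sodium thiosulfate).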

[4] = system: B16-F1; test: Inhibition of melanin synthesis in mouse B16-F1 cells at 3 uM after 72 hrs by spectrophotometric analysis relative to control; assay type: functional; details: B16-F1, 72 h
How it was run: (§1)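 B16F1 cells treated 72 h (3 or 30 μM). After lysis and centrifugation at 12000g, pellets dissolved in 1 N NaOH at 60 °C for 1 h. Absorbance read at 400 nm against a synthetic melanin standard, normalized to Bradford protein. Arbutin positive control. Means ± SE of three independent experiments.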

[5] = system: B16-F1; test: Inhibition of melanin synthesis in mouse B16-F1 cells at 30 uM after 72 hrs by spectrophotometric analysis relative to control; assay type: functional; details: B16-F1, 72 h; how it was run: as §1
[6] = system: B16-F1; test: Inhibition of melanin synthesis in mouse B16-F1 cells after 72 hrs by spectrophotometric analysis; assay type: functional, cell-based; how it was run: as §1
[7] = Cytotoxicity against mouse B16-F1 cells at 5 mM; assay type: cell-based; details: b16-f1, 5000 µM
[8] = molecular target: T2, Tyrosinase (Mus musculus) (UniProt P11344); test: Inhibition of tyrosinase in mouse B16-F1 cells using L-DOPA as substrate at 3 uM after 72 hrs; assay type: cell-based
T2 sequence (whole entry): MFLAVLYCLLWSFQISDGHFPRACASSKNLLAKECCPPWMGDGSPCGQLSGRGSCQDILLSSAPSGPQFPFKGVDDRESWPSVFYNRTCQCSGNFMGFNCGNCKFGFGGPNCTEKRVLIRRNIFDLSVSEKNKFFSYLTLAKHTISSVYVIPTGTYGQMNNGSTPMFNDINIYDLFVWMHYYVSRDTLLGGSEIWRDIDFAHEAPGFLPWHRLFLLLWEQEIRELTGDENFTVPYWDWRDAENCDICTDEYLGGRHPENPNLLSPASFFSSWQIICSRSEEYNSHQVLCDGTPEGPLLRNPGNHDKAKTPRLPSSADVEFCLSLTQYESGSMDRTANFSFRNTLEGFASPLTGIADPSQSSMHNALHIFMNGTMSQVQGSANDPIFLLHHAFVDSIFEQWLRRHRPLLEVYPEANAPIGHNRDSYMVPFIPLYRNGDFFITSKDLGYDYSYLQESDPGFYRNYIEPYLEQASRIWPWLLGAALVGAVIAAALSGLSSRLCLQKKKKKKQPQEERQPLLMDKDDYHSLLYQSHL
How it was run: (§2)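 B16F1 cells treated 72 h with 3 or 30 μM. Cells lysed in 1% Triton X-100/PBS pH 6.8 and spun at 12000g, 4 °C. Supernatant mixed with 0.1% (w/v) L-DOPA; A475 followed over the first 2 h and normalized to total protein. Means ± SE of three independent experiments.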

[9] = molecular target: T2, Tyrosinase (Mus musculus); test: Inhibition of tyrosinase in mouse B16-F1 cells using L-DOPA as substrate at 30 uM after 72 hrs; assay type: cell-based; how it was run: as §2
[10] = system: B16/F1; test: Inhibition of PKA in mouse B16-F1 cells assessed as decrease of MITF mRNA expression at 3 uM after 72 hrs by RT-PCR analysis; assay type: cell-based
How it was run: (§3)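 B16F1 cells treated 72 h at 3 μM. Total RNA extracted with Trizol; cDNA made from 2 μg RNA with M-MLV reverse transcriptase and oligo(dT). qPCR run 95 °C 3 min, then 50 cycles of 95 °C 10 s, 56 °C 15 s, 72 °C 20 s, with melting-curve check. Expression calculated relative to cyclophilin. Means ± SE of three independent experiments.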

[11] = system: B16/F1; test: Inhibition of PKA in mouse B16-F1 cells assessed as decrease of TRP-1 mRNA expression at 3 uM after 72 hrs by RT-PCR analysis; assay type: cell-based; how it was run: as §3
[12] = system: B16/F1; test: Inhibition of PKA in mouse B16-F1 cells assessed as decrease of dopachrome tautomerase mRNA expression at 3 uM after 72 hrs by RT-PCR analysis; assay type: cell-based; how it was run: as §3
[13] = system: B16/F1; test: Inhibition of PKA in mouse B16-F1 cells assessed as decrease of MITF promoter- dependent paired-box 3 mRNA expression at 3 uM after 72 hrs […]; assay type: cell-based
How it was run: (§4)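 Two-color oligonucleotide microarray on Mouse OneArray chips, comparing untreated and treated (3 μM) B16F1 cells labelled with Cy3/Cy5-dUTP. RNA extracted with RNAiso Plus and further purified. Arrays scanned and probe-level expression values computed.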

[14] = system: B16/F1; test: Inhibition of PKA in mouse B16-F1 cells assessed as decrease of MITF promoter- dependent sex-determining region Y-box 10 mRNA expression at 3 uM after 72 hrs by […]; assay type: cell-based; how it was run: as §4
[15] = system: B16/F1; test: Inhibition of PKA in mouse B16-F1 cells assessed as decrease of MITF promoter- dependent lymphoid enhancer factor mRNA expression at 3 uM after 72 hrs by […]; assay type: cell-based; how it was run: as §4
[16] = system: B16/F1; test: Inhibition of PKA in mouse B16-F1 cells assessed as decrease of CREB mRNA expression at 3 uM after 72 hrs by […]; assay type: cell-based; how it was run: as §4
[17] = system: B16/F1; test: Inhibition of PKA in mouse B16-F1 cells assessed as decrease of MC1R mRNA expression at 3 uM after 72 hrs by RT-PCR analysis; assay type: cell-based
[18] = system: B16/F1; test: Inhibition of PKA in mouse B16-F1 cells assessed as decrease of intracellular cAMP level at 3 uM after 72 hrs by colorimetric competitive immunoassay; assay type: cell-based
How it was run: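 Cellular cAMP in B16F1 cells after 72 h at 3 μM, measured by colorimetric competitive immunoassay kit. Means ± SE of three independent experiments.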

[19] = system: B16/F1; test: Inhibition of PKA in mouse B16-F1 cells assessed as decrease of phosphorylated CREB expression at 3 uM after 72 hrs by immunoblotting; assay type: cell-based
How it was run: (§5)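 B16F1 cells treated 72 h at 3 μM. 40 μg total protein (Bradford) run on 10% SDS-PAGE and transferred to nitrocellulose. Blocked in TBS with 5% nonfat milk and 0.1% Tween 20. Probed with primary antibodies plus HRP secondaries and read by chemiluminescence. Band densities normalized to α-tubulin. Means ± SE of three independent experiments.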

[20] = system: B16/F1; test: Inhibition of PKA in mouse B16-F1 cells assessed as effect on ERK2 phosphorylation at 3 uM after 72 hrs by immunoblotting; assay type: cell-based
[21] = system: B16/F1; test: Inhibition of PKA in mouse B16-F1 cells assessed as effect on ERK2 mRNA expression at 3 uM after 72 hrs by RT-PCR analysis; assay type: cell-based
[22] = system: B16/F1; test: Inhibition of PKA in mouse B16-F1 cells assessed as decrease of MITF mRNA expression at 3 uM after 72 hrs by RT-PCR analysis relative to control; assay type: cell-based; how it was run: as §3
[23] = system: B16/F1; test: Inhibition of PKA in mouse B16-F1 cells assessed as decrease of TRP-1 mRNA expression at 3 uM after 72 hrs by RT-PCR analysis relative to control; assay type: cell-based; how it was run: as §3
[24] = system: B16/F1; test: Inhibition of PKA in mouse B16-F1 cells assessed as decrease of dopachrome tautomerase mRNA expression at 3 uM after 72 hrs by RT-PCR analysis relative to control; assay type: cell-based; how it was run: as §3
[25] = system: B16/F1; test: Inhibition of PKA in mouse B16-F1 cells assessed as decrease of MITF protein expression at 3 uM after 72 hrs by immunoblotting relative to control; assay type: cell-based; how it was run: as §5
[26] = system: B16/F1; test: Inhibition of PKA in mouse B16-F1 cells assessed as decrease of TRP-1 protein expression at 3 uM after 72 hrs by immunoblotting relative to control; assay type: cell-based; how it was run: as §5
[27] = system: B16/F1; test: Inhibition of PKA in mouse B16-F1 cells assessed as decrease of dopachrome tautomerase protein expression at 3 uM after 72 hrs by immunoblotting relative to control; assay type: cell-based; how it was run: as §5

In the case of `OC[C@H]1O[C@@H](Oc2ccc(O)cc2)[C@H](O)[C@@H](O)[C@@H]1O` [ARBUTIN], the inhibition [1] is reported as “Active” and the Activity [2] is reported as “Toxic”.
For `COc1cc(/C=C/C(=O)O[C@H]2CC[C@]34C[C@]35CC[C@]3(C)[C@@H]([C@H](C)CCC=C(C)C)CC[C@@]3(C)[C@@H]5CC[C@H]4C2(C)C)ccc1O` [GAMMA ORYZANOL], the inhibition [3] was “Active”, the inhibition [1] was “Dose-dependent effect” and the inhibition at 3 µM [4] was 13%. The inhibition at 30 µM [5] was 28%, the inhibition [6] was “Dose-dependent effect” and the Activity [7] was “Non-toxic”. The inhibition [8] was 29%, the inhibition [9] was 26% and the inhibition [10] was 90%. For the same compound, the inhibition [11] was 94%, the inhibition [12] was 56% and the inhibition [13] was 29%. It also gave an inhibition [14] of 90%, an inhibition [15] of 40% and an inhibition [16] of 28%. For the same compound, the inhibition [17] was 56%, the inhibition [18] was 13% and the inhibition [19] was 57%. For the same compound, the inhibition [20] was “inactive”, the inhibition [21] was “inactive” and the inhibition [22] was 59%. It also gave an inhibition [23] of 69%, an inhibition [24] of 51% and an inhibition [25] of 64%. For the same compound, the inhibition [26] was 82% and the inhibition [27] was 92%.
